Test results taken from ChEMBL document CHEMBL4396878, “Mechanisms of Specific versus Nonspecific Interactions of Aggregation-Prone Inhibitors and Attenuators” (J Med Chem, 2019).

Columns and labels:
Albumin [1] = molecular target: T1, Albumin (Homo sapiens, UniProt P02768); assay: Binding affinity to human serum albumin assessed as inhibition of compound aggregation at 250 uM by surface plasmon resonance analysis
Summary of the method: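 SPR on a nonfunctionalized gold nanoparticle sensor; samples in NMR buffer with DMSO at 1.25%, injected at 33 μL/min alongside matched DMSO controls (with HSA where present, 25 μM), in duplicate. Surface regenerated only after HSA-containing injections.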

Albumin [2] = molecular target: T1, Albumin; assay: Binding affinity to human serum albumin assessed as inhibition of compound aggregation at 200 to 500 uM by dynamic light scattering analysis
Summary of the method: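 Dynamic light scattering in NMR buffer, samples filtered through 0.22 μm and centrifuged 5 min at 13 500 rpm before measurement. Autocorrelation accumulated 150 s at a 173° scattering angle, in replicates of 3–5, with water viscosity used in analysis; intensity or volume size distributions reported.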

[3] = molecular target: T2, Rap guanine nucleotide exchange factor 3 (Homo sapiens) (UniProt O95398); assay: Binding affinity to human EPAC1 cAMP binding domain (149 to 318 residues) assessed as change in chemical shift at 100 uM in presence of human serum albumin by [15N-1H]HSQC spectroscopic analysis relative to compound alone
T2 sequence (whole entry): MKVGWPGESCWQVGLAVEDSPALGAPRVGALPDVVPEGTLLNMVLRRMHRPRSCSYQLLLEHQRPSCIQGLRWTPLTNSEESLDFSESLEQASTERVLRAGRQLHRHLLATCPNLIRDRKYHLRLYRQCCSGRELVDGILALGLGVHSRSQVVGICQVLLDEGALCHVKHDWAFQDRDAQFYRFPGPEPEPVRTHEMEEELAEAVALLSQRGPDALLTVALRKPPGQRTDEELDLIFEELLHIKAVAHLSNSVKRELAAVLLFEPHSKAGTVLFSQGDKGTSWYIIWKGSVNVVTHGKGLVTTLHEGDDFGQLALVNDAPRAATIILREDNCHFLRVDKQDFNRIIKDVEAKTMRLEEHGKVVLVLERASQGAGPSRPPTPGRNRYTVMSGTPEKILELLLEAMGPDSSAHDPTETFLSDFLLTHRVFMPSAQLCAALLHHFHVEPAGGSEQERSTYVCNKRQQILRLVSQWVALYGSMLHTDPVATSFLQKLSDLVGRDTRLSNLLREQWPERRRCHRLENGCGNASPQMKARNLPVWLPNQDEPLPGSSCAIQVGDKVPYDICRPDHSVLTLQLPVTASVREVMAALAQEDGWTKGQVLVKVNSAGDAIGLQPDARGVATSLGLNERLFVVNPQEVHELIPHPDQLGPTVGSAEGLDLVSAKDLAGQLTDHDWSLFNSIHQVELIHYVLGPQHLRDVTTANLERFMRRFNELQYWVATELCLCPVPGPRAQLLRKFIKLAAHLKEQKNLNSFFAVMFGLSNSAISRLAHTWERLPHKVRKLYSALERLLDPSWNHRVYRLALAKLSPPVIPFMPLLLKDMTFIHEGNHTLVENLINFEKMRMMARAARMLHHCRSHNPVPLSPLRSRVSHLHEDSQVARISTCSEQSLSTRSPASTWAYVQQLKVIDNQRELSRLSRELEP

T1 sequence (P02768 whole entry): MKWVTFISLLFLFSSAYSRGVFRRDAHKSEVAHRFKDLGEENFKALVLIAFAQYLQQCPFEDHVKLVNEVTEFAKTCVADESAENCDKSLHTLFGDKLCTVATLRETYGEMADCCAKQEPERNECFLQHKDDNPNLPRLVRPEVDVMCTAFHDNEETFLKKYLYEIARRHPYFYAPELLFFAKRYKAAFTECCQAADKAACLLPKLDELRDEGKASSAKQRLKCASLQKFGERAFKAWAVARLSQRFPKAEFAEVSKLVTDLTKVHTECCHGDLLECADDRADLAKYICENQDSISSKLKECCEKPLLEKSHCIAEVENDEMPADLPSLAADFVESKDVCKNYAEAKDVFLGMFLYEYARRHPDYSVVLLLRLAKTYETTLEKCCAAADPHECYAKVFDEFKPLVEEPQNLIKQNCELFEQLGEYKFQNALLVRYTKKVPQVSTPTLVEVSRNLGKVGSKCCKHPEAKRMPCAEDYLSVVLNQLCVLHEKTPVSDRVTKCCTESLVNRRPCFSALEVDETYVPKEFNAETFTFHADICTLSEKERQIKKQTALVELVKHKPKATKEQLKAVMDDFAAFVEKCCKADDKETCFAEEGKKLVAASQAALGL

CC(C)(C)c1cc(C(=O)/C(C#N)=N/Nc2cccc(Cl)c2)no1
inhibition (INH) (Albumin [1]): Active | inhibition (INH) (Albumin [2]): Active | Activity [3]: < 30%
